Data published in ChEMBL document CHEMBL2417528, “Synthesis and anticancer activity evaluation of a series of [1,2,4]triazolo[1,5-a]pyridinylpyridines in vitro and in vivo” (Eur J Med Chem, 2013).
Calls of active or inactive are those of the source. The calls are words filed in the database; no cut-off is given here.

Columns and labels:
[1] = Antiproliferative activity against human U87MG cells after 48 hrs by MTT assay; type: functional, cell-based, U-87MG ATCC; conditions: U-87 MG
Outline: (§1)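 Cells seeded at 3000–5000 per well in DMEM with 10% FBS and preincubated 24 h at 37 °C. Cell numbers were titrated so controls stay in exponential growth, then 48 h drug exposure. MTT added for 4 h, formazan pelleted by centrifugation and dissolved in DMSO, OD read at 490 nm. IC50 calculated from inhibition ratios, mean of three separate experiments in triplicate.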

HCT-116 [2] = experiment: Antiproliferative activity against human HCT116 cells after 48 hrs by MTT assay; type: functional, cell-based; conditions: HCT-116, 48 h; outline: as §1
MCF7 = experiment: Antiproliferative activity against human MCF7 cells after 48 hrs by MTT assay; type: functional, cell-based; conditions: MCF7, 48 h; outline: as §1
CCRF S-180 [3] = experiment: Antitumor activity against mouse S180 cells xenografted in mouse assessed as inhibition of tumor growth at 1 mg/kg, po qd for 10 days relative to control; type: functional; conditions: CCRF S-180, 240 h
Outline: (§2)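 Mice bearing sarcoma S-180 randomized into three groups of 6. Compound in DMSO/PEG400/5% glucose (10:60:30) given orally once daily for 10 days at 1 or 5 mg/kg. The solvent group received the same volume of vehicle. Mice sacrificed on Day 11, tumors weighed, and tumor-weight inhibitory ratio calculated versus the solvent group.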

Mus musculus [4] = experiment: Toxicity in mouse S180 cells xenografted mouse assessed as change on body weight at 5 mg/kg, po qd for 10 days; type: organism-based, CCRF S-180; set-up: dose 5 mg/kg, route oral; conditions: in vivo, 240 h
Outline: (§3)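 S-180 tumor-bearing mice (6 per group) dosed orally once daily for 10 days at 1 or 5 mg/kg in DMSO/PEG400/5% glucose (10:60:30), with a vehicle solvent group. Body weights recorded daily. Animals sacrificed on Day 11.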

Mus musculus [5] = experiment: Toxicity in mouse S180 cells xenografted mouse assessed as change on body weight at 1 mg/kg, po qd for 10 days; type: organism-based, CCRF S-180; set-up: dose 1 mg/kg, route oral; conditions: in vivo, 240 h; outline: as §3
HCT-116 [6] = experiment: Inhibition of PI3K in human HCT116 cells assessed as reduction of AKT phosphorylation at Ser473 at 10 uM after 1 hr by Western blot analysis; type: cell-based
Outline: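 HCT-116 cells seeded at 1 × 10⁶ per well in DMEM with 10% FBS and grown 16 h at 37 °C. Treated 1 h at 37 °C at […] or with DMSO. Cells washed in ice-cold PBS, lysed, and clarified at 12,000 rpm for 20 min at 4 °C. Protein quantified by BCA, run on SDS-PAGE, transferred to nitrocellulose, and probed for AKT and p-Ser473 AKT.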

Mus musculus [7] = experiment: Toxicity in mouse S180 cells xenografted mouse assessed as mortality at 20 mg/kg, po; type: organism-based, CCRF S-180; set-up: dose 20 mg/kg, route oral; conditions: in vivo
CCRF S-180 [8] = experiment: Antitumor activity against mouse S180 cells xenografted in mouse assessed as inhibition of tumor growth at 5 mg/kg, po qd for 10 days relative to control; type: functional; conditions: CCRF S-180, 240 h; outline: as §2

Compound | IC50 [1] | IC50 (HCT-116 [2]) | IC50 (MCF7) | inhibition in vivo at 1 mg/kg (CCRF S-180 [3]) | Activity (Mus musculus [4]) | Activity (Mus musculus [5]) | inhibition (HCT-116 [6]) | Activity (Mus musculus [7]) | inhibition in vivo at 5 mg/kg (CCRF S-180 [8])
COc1ncc(-c2ccc3nc(NC(=O)C4CC4)nn3c2)cc1NS(=O)(=O)c1ccc(F)cc1 | 4.85 µM | 1740 nM | 2590 nM |  |  |  |  |  | 
CCOC(=O)CNc1nc2ccc(-c3cnc(OC)c(NS(=O)(=O)c4ccc(F)cc4)c3)cn2n1 | 7.94 µM | 4370 nM | 4410 nM |  |  |  |  |  | 
COc1ncc(-c2ccc3nc(N)nn3c2)cc1NS(=O)(=O)c1ccc(C)cc1 | 2.51 µM | 3400 nM | 1550 nM |  |  |  |  |  | 
COc1ncc(-c2ccc3nc(NCC(N)=O)nn3c2)cc1NS(=O)(=O)c1ccc(F)cc1 | 5.8 µM | 6100 nM | 8400 nM |  |  |  |  |  | 
COc1ncc(-c2ccc3nc(NC(C)=O)nn3c2)cc1NS(=O)(=O)c1ccc(F)cc1 | 1.82 µM | 850 nM | 840 nM | 20% | < 90% | Non-toxic | Active | Non-toxic | 75.8%
CC(=O)Nc1nc2ccc(-c3cnc(Cl)c(NS(=O)(=O)c4ccc(F)cc4)c3)cn2n1 | 6.95 µM | 9230 nM | 19800 nM |  |  |  |  |  | 
COc1ncc(-c2ccc3nc(N)nn3c2)cc1NS(=O)(=O)c1ccc(F)cc1 | 3.95 µM | 2970 nM | 1930 nM |  |  |  |  |  | 
COc1ncc(-c2ccc3nc(NC(C)=O)nn3c2)cc1NS(=O)(=O)c1ccc(Cl)cc1 | 2.09 µM | 740 nM | 2010 nM |  |  |  |  |  | 
COc1ncc(-c2ccn3nc(NC(C)=O)nc3c2)cc1NS(=O)(=O)c1ccc(C)cc1 | 2.03 µM | 1380 nM | 1360 nM |  |  |  |  |  | 
COc1ncc(-c2ccn3nc(NC(C)=O)nc3c2)cc1NS(=O)(=O)c1ccc(F)cc1 | 2.41 µM | 1320 nM | 1730 nM |  |  |  |  |  | 
COc1ncc(-c2ccc3nc(N)nn3c2)cc1NS(=O)(=O)c1ccc(Cl)cc1 | 3.11 µM | 2500 nM | 1820 nM |  |  |  |  |  | 
O=C(Nc1nc2ccc(-c3cnc(Cl)c(NS(=O)(=O)c4ccc(F)cc4)c3)cn2n1)C1CC1 | 11 µM | 9980 nM | > 60000 nM |  |  |  |  |  | 
COc1ncc(-c2ccn3nc(NC(C)=O)nc3c2)cc1NS(=O)(=O)c1ccc(Cl)cc1 | 2.12 µM | 1330 nM | 1240 nM |  |  |  |  |  | 
COc1ncc(-c2ccc3nc(NCC(=O)O)nn3c2)cc1NS(=O)(=O)c1ccc(F)cc1 | 9.81 µM | 8640 nM | 12600 nM |  |  |  |  |  | 
CCOCCNc1nc2ccc(-c3cnc(OC)c(NS(=O)(=O)c4ccc(F)cc4)c3)cn2n1 | 8.15 µM | 9350 nM | 1350 nM |  |  |  |  |  | 
COc1ncc(-c2ccc3nc(NC(C)=O)nn3c2)cc1NS(=O)(=O)c1ccc(F)cc1F | 2 µM | 740 nM | 870 nM |  |  |  |  |  | 
COc1ncc(-c2ccn3nc(N)nc3c2)cc1NS(=O)(=O)c1ccc(F)cc1 | 1.77 µM | 820 nM | 920 nM |  |  |  | Active | Toxic | 
COCCNc1nc2ccc(-c3cnc(OC)c(NS(=O)(=O)c4ccc(F)cc4)c3)cn2n1 | 6.39 µM | 4610 nM | 2410 nM |  |  |  |  |  | 
Cn1c(=O)n(-c2ccc(C(C)(C)C#N)cc2)c2c3cc(-c4cnc5ccccc5c4)ccc3ncc21 [DACTOLISIB] | 1.32 µM | 1160 nM | 730 nM |  |  |  |  |  | 
CNC(=O)CNc1nc2ccc(-c3cnc(OC)c(NS(=O)(=O)c4ccc(F)cc4)c3)cn2n1 | 7.29 µM | 4910 nM | 2540 nM |  |  |  |  |  | 
COc1ncc(-c2ccc3nc(NC(C)=O)nn3c2)cc1NS(=O)(=O)C1CC1 | 3.73 µM | 2220 nM | 1640 nM |  |  |  |  |  | 
CC(=O)Nc1nc2ccc(-c3cnc(Cl)c(NS(=O)(=O)c4ccc(F)cc4)c3)cc2s1 |  |  | 230 nM |  |  |  | Active |  | 
CC(=O)Nc1nc2ccc(-c3cnc(Cl)c(NS(=O)(=O)c4ccc(C)cc4)c3)cn2n1 | 3.76 µM | 2650 nM | 3250 nM |  |  |  |  |  | 
COc1ncc(-c2ccc3nc(NC(C)=O)nn3c2)cc1NS(=O)(=O)c1ccc(C)cc1 | 1.6 µM | 600 nM | 810 nM |  |  |  |  |  | 
